# Reference: ChEMBL document CHEMBL4028868, “Click-Chemistry-Mediated Synthesis of Selective Melanocortin Receptor 4 Agonists” (J Med Chem, 2017)
# Tests used:
# Melanocortin receptor 3 [1] = target: T1, Melanocortin receptor 3 (Homo sapiens, UniProt P41968); assay: Agonist activity at EYFP-fused human MC3R expressed in HEK293 cells after 16 to 20 hrs by CRE-driven reporter assay; assay type: functional, cell-based
# Summary of the method: (§1)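 HEK293 monoclonal lines carrying a single receptor/9×CRE-d2EYFP construct, selected with puromycin and FACS-sorted, kept in low-fluorescence DMEM. EYFP imaged with bright-field images, normalized to cell coverage, corrected for unstimulated cells and scaled to α-MSH maximum. Four-parameter fit constrained to minimum 0, at least three independent experiments.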
# Melanocortin receptor 3 [2] = target: T1, Melanocortin receptor 3; assay: Agonist activity at EYFP-fused human MC3R expressed in HEK293 cells at 3000 nM after 16 to 20 hrs by CRE-driven reporter assay relative to alpha-MSH; assay type: functional, cell-based
# Summary of the method: as §1, with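 “DMEM. Seeded at 50,000 cells/well and treated after 24 h for 16–20 h with 11-point 3-fold dilutions (3.3 μM to […]) in triplicate, vehicle 0.5% v/v DMSO.” for “DMEM.”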
# Melanocortin receptor 4 [3] = target: T2, Melanocortin receptor 4 (Homo sapiens, UniProt P32245); assay: Agonist activity at EYFP-fused human MC4R expressed in HEK293 cells after 16 to 20 hrs by CRE-driven reporter assay; assay type: functional, cell-based
# Melanocortin receptor 5 [4] = target: T3, Melanocortin receptor 5 (Homo sapiens, UniProt P33032); assay: Agonist activity at EYFP-fused human MC5R expressed in HEK293 cells after 16 to 20 hrs by CRE-driven reporter assay; assay type: functional, cell-based; summary of the method: as §1
# Melanocortin receptor 5 [5] = target: T3, Melanocortin receptor 5; assay: Agonist activity at EYFP-fused human MC5R expressed in HEK293 cells at 3000 nM after 16 to 20 hrs by CRE-driven reporter assay relative to alpha-MSH; assay type: functional, cell-based
# Summary of the method: as §1, with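 “DMEM. Seeded at 50,000 cells/well and treated after 24 h for 16–20 h with 11-point 3-fold dilutions (3.3 μM to […]) in triplicate, vehicle 0.5% v/v DMSO.” for “DMEM.”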
# Melanocortin receptor 4 [6] = target: T2, Melanocortin receptor 4; assay: Agonist activity at EYFP-fused human MC4R expressed in HEK293 cells assessed as increase in cAMP accumulation after 30 mins by luminescent enzymatic complementation based assay; assay type: functional, cell-based
# Melanocortin receptor 3 [7] = target: T1, Melanocortin receptor 3; assay: Agonist activity at EYFP-fused human MC3R expressed in HEK293 cells after 16 to 20 hrs by CRE-driven reporter assay relative to alpha-MSH; assay type: functional, cell-based; summary of the method: as §1
# Melanocortin receptor 5 [8] = target: T3, Melanocortin receptor 5; assay: Agonist activity at EYFP-fused human MC5R expressed in HEK293 cells after 16 to 20 hrs by CRE-driven reporter assay relative to alpha-MSH; assay type: functional, cell-based; summary of the method: as §1
# Melanocortin receptor 4 [9] = target: T2, Melanocortin receptor 4; assay: Agonist activity at EYFP-fused human MC4R expressed in HEK293 cells at 3000 nM after 16 to 20 hrs by CRE-driven reporter assay relative to alpha-MSH; assay type: functional, cell-based
# Summary of the method: as §1, with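 “DMEM. Seeded at 50,000 cells/well and treated after 24 h for 16–20 h with 11-point 3-fold dilutions (3.3 μM to […]) in triplicate, vehicle 0.5% v/v DMSO.” for “DMEM.”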
# Melanocortin receptor 4 [10] = target: T2, Melanocortin receptor 4; assay: Agonist activity at EYFP-fused human MC4R expressed in HEK293 cells assessed as increase in cAMP accumulation at 3000 nM after 30 mins by luminescent enzymatic complementation based assay relative to alpha-MSH; assay type: functional, cell-based
# Summary of the method: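 MC4R-expressing HEK293 cells seeded at 50,000/well and switched after 24 h to HBSS with 500 μM IBMX. Ligand was added as 11-point series in triplicate for 30 min. Cells were lysed and incubated with enzyme fragments and substrate at room temperature in the dark for at least 4 h. Luminescence from enzyme complementation was background-corrected and normalized to the α-MSH maximum, with at least three independent experiments.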
# Homo sapiens = species on record: Homo sapiens; assay: Selectivity ratio of EC50 for EYFP-fused human MC3R expressed in HEK293 cells to EC50 for EYFP-fused human MC4R expressed in HEK293 cells; assay type: cell-based
# T1 sequence (P41968 whole entry, the tested form may be a part): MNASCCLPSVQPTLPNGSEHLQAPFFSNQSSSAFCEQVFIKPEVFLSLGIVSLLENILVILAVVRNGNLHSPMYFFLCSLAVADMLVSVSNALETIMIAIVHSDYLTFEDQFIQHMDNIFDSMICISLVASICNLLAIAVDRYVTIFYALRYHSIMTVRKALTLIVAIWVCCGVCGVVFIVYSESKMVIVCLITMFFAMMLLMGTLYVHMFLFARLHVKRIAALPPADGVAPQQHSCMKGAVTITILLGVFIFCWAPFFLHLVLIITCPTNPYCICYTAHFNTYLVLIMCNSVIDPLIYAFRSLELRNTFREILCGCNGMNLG
# T2 sequence (P32245 whole entry, the tested form may be a part): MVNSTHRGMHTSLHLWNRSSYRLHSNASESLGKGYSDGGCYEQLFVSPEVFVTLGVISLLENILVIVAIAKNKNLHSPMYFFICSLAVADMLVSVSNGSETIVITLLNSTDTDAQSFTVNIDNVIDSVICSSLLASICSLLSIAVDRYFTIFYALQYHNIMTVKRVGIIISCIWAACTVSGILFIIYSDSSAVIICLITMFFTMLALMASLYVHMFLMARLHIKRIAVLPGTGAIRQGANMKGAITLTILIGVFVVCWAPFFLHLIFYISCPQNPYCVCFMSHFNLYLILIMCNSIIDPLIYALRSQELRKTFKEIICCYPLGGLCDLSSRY
# T3 sequence (P33032 whole entry, the tested form may be a part): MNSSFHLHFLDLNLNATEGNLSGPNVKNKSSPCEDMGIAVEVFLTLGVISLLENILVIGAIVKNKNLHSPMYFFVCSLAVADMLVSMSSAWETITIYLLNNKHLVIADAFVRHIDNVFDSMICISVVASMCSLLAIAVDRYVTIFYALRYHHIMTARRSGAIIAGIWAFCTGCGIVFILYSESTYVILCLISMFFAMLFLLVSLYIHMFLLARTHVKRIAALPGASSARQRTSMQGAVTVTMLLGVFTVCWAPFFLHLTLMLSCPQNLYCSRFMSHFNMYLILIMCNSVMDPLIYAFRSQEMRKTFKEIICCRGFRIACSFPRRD
EC50 (Melanocortin receptor 3 [1]) [nM],Emax (Melanocortin receptor 3 [2]) [%],EC50 (Melanocortin receptor 4 [3]) [nM],EC50 (Melanocortin receptor 5 [4]) [nM],Emax (Melanocortin receptor 5 [5]) [%],EC50 (Melanocortin receptor 4 [6]) [nM],Emax (Melanocortin receptor 3 [7]) [%],Emax (Melanocortin receptor 5 [8]) [%],Emax (Melanocortin receptor 4 [9]) [%],Emax (Melanocortin receptor 4 [10]) [%],SMILES,Ratio EC50 (Homo sapiens)
> 3000,32,678,> 3000,1,792,–,–,–,–,CSCC[C@H](NC(=O)[C@@H]1Cc2cn(nn2)C[C@H](NC(=O)[C@@H](N)CCCCN)C(=O)N[C@@H](Cc2cnc[nH]2)C(=O)N[C@@H](Cc2ccccc2)C(=O)N[C@@H](CCCNC(=N)N)C(=O)N[C@@H](Cc2c[nH]c3ccccc23)C(=O)N1)C(=O)O,–
291,–,11.4,752,–,43.3,102,85,–,–,CSCC[C@H](NC(=O)[C@@H]1Cc2cn(nn2)C[C@H](NC(=O)[C@@H](N)CCCNC(=N)N)C(=O)N[C@@H](Cc2cnc[nH]2)C(=O)N[C@H](Cc2ccccc2)C(=O)N[C@@H](CCCNC(=N)N)C(=O)N[C@@H](Cc2c[nH]c3ccccc23)C(=O)N1)C(=O)O,–
> 3000,0,> 3000,> 3000,0,> 3000,–,–,48,28,CSCC[C@H](NC(=O)[C@@H]1Cc2cn(nn2)C[C@H](NC(=O)[C@@H](N)CCCCN)C(=O)N[C@@H](Cc2c[nH]c3ccccc23)C(=O)N[C@H](Cc2ccccc2)C(=O)N[C@@H](CCCNC(=N)N)C(=O)N[C@@H](Cc2cnc[nH]2)C(=O)N1)C(=O)O,–
> 3000,33,112,> 3000,8,943,–,–,–,–,CSCC[C@H](NC(=O)[C@@H]1Cc2cn(nn2)C[C@H](NC(=O)[C@@H](N)CCCCN)C(=O)N[C@@H](Cc2cnc[nH]2)C(=O)N[C@H](C)C(=O)N[C@@H](CCCNC(=N)N)C(=O)N[C@@H](Cc2c[nH]c3ccccc23)C(=O)N1)C(=O)O,–
160,–,3.2,916,–,9.6,112,106,–,–,CSCC[C@H](NC(=O)[C@@H]1Cc2cn(nn2)[C@@H](CCCNC(=N)N)C(=O)N[C@@H](Cc2cnc[nH]2)C(=O)N[C@H](Cc2ccccc2)C(=O)N[C@@H](CCCNC(=N)N)C(=O)N[C@@H](Cc2c[nH]c3ccccc23)C(=O)N1)C(=O)O,–
1910 to 3000,17,> 3000,809 to 3000,18,> 3000,–,–,19,16,CSCC[C@H](NC(=O)[C@@H]1Cc2cn(nn2)C[C@H](NC(=O)[C@@H](N)CCCCN)C(=O)N[C@@H](Cc2cnc[nH]2)C(=O)N[C@H](Cc2ccccc2)C(=O)N[C@@H](CCCNC(=N)N)C(=O)N[C@@H](C)C(=O)N1)C(=O)O,–
> 3000,0,> 3000,> 3000,0,> 3000,–,–,42,13,CC[C@@H](C)[C@H]1NC(=O)[C@H](Cc2cnc[nH]2)NC(=O)[C@@H](NC(=O)[C@@H](N)CCCCN)Cn2cc(nn2)C[C@@H](C(=O)N[C@@H](CCSC)C(=O)O)NC(=O)[C@H](Cc2c[nH]c3ccccc23)NC(=O)[C@H](CCCNC(=N)N)NC1=O,–
162,–,2.3,635,–,17.9,107,126,–,–,C[C@H](NC(=O)[C@@H]1Cc2cn(nn2)C[C@H](NC(=O)[C@@H](N)CCCCN)C(=O)N[C@@H](Cc2cnc[nH]2)C(=O)N[C@H](Cc2ccccc2)C(=O)N[C@@H](CCCNC(=N)N)C(=O)N[C@@H](Cc2c[nH]c3ccccc23)C(=O)N1)C(=O)O,–
> 3000,16,185,> 3000,3,720,–,–,–,–,CSCC[C@H](NC(=O)[C@@H]1Cc2cn(nn2)CCC[C@H](N)C(=O)N[C@@H](Cc2cnc[nH]2)C(=O)N[C@H](Cc2ccccc2)C(=O)N[C@@H](CCCNC(=N)N)C(=O)N[C@@H](Cc2c[nH]c3ccccc23)C(=O)N1)C(=O)O,–
633,–,2.8,375,–,28.8,104,130,–,–,CSCC[C@H](NC(=O)[C@@H]1Cc2cn(nn2)C[C@H](NC(=O)[C@@H](N)CCCCN)C(=O)N[C@@H](C)C(=O)N[C@H](Cc2ccccc2)C(=O)N[C@@H](CCCNC(=N)N)C(=O)N[C@@H](Cc2c[nH]c3ccccc23)C(=O)N1)C(=O)O,–
19.4,–,1.4,137,–,2,111,123,–,–,CSCC[C@H](NC(=O)[C@@H]1Cc2cn(nn2)C[C@H](NC(=O)[C@H](C)N)C(=O)N[C@@H](Cc2cnc[nH]2)C(=O)N[C@H](Cc2ccccc2)C(=O)N[C@@H](CCCNC(=N)N)C(=O)N[C@@H](Cc2c[nH]c3ccccc23)C(=O)N1)C(=O)O,–
123,–,1.8,299,–,9.2,105,120,–,–,CSCC[C@H](NC(=O)[C@@H]1Cc2cn(nn2)C[C@H](NC(=O)[C@@H](N)CCCCN)C(=O)N[C@@H](Cc2cnc[nH]2)C(=O)N[C@H](Cc2ccccc2)C(=O)N[C@@H](CCCNC(=N)N)C(=O)N[C@@H](Cc2c[nH]c3ccccc23)C(=O)N1)C(=O)O,70
> 3000,10,258,> 3000,5,684,–,–,–,–,CSCC[C@H](NC(=O)[C@@H]1Cc2cn(nn2)C[C@H](NC(=O)[C@@H](N)CCCCN)C(=O)N[C@@H](Cc2cnc[nH]2)C(=O)N[C@H](Cc2ccccc2)C(=O)N[C@@H](C)C(=O)N[C@@H](Cc2c[nH]c3ccccc23)C(=O)N1)C(=O)O,–
> 3000,12,318,> 3000,9,730,–,–,–,–,CSCC[C@H](NC(=O)[C@@H]1Cc2cn(nn2)C[C@H](NC(=O)[C@@H](N)CCCCN)C(=O)N[C@@H](Cc2cnc[nH]2)C(=O)N[C@H](Cc2ccccc2)C(=O)N[C@@H](CCCN)C(=O)N[C@@H](Cc2c[nH]c3ccccc23)C(=O)N1)C(=O)O,–
821,–,7.6,> 3000,59,63.7,96,–,–,–,CSCC[C@H](NC(=O)[C@@H]1Cc2cn(nn2)C[C@H](NC(=O)[C@@H](N)CCCCN)C(=O)N[C@@H](Cc2cnc[nH]2)C(=O)N[C@H](Cc2ccccc2)C(=O)N[C@@H](CCCNC(=N)N)C(=O)N[C@@H](Cc2csc3ccccc23)C(=O)N1)C(=O)O,–
> 3000,40,12.7,> 3000,13,124,–,–,–,–,CSCC[C@H](NC(=O)[C@@H]1Cc2cn(nn2)C[C@H](NC(=O)[C@@H](N)CCCCN)C(=O)N[C@@H](Cc2cnc[nH]2)C(=O)N[C@H](Cc2ccccc2)C(=O)N[C@@H](CCCCN)C(=O)N[C@@H](Cc2c[nH]c3ccccc23)C(=O)N1)C(=O)O,–

SMILES,EC50 (Melanocortin receptor 3 [1]) [nM],Emax (Melanocortin receptor 3 [2]) [%],EC50 (Melanocortin receptor 4 [3]) [nM],EC50 (Melanocortin receptor 5 [4]) [nM],Emax (Melanocortin receptor 5 [5]) [%],EC50 (Melanocortin receptor 4 [6]) [nM],Emax (Melanocortin receptor 3 [7]) [%],Emax (Melanocortin receptor 5 [8]) [%],Emax (Melanocortin receptor 4 [9]) [%],Emax (Melanocortin receptor 4 [10]) [%],Ratio EC50 (Homo sapiens)
CC(=O)N[C@@H](CCCNC(=N)N)C(=O)N[C@H]1CSSC[C@@H](C(N)=O)NC(=O)[C@H](Cc2c[nH]c3ccccc23)NC(=O)[C@H](CCCNC(=N)N)NC(=O)[C@@H](Cc2ccccc2)NC(=O)[C@H](Cc2c[nH]cn2)NC(=O)[C@@H](C)NC1=O,–,–,–,110,–,–,–,–,–,–,–
